# ChEMBL document CHEMBL4229537, “Synthesis and bioactivities evaluation of l-pyroglutamic acid analogues from natural product lead” (Bioorg Med Chem, 2018)
# Legend:
# Ralstonia solanacearum = assay: Antibacterial activity against Ralstonia solanacearum at 2 mg/ml after 4 to 10 hrs by filter paper dispersion method; type: functional; conditions: read-out: IZ
# Phytophthora infestans [1] = assay: Antifungal activity against Phytophthora infestans assessed as inhibition of zoospore release at 100 ug/ml after 4 hrs relative to control; type: functional
# Summary of the method: (§1)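 Zoospore release assay: compounds mixed with zoosporangia, held at 4 °C in darkness for 4 h; screened at 100 µg/mL. Solvent negative, azoxystrobin positive control. Release scored once control release reached 90%. Inhibition (%) = (P0−P1)/P0×100. EC50 determined for compounds exceeding 50% inhibition. Means ± SD of three independent experiments.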
# Phytophthora infestans [2] = assay: Antifungal activity against Phytophthora infestans assessed as inhibition of zoospore release after 4 hrs; type: functional, organism-based; summary of the method: as §1
# Bacillus thuringiensis = assay: Antibacterial activity against Bacillus thuringiensis at 2 mg/ml after 4 to 10 hrs by filter paper dispersion method; type: functional; conditions: read-out: IZ
# Summary of the method: (§2)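 Filter paper diffusion method. Activated bacteria suspended in sterile water, mixed into beef extract peptone medium, and 3 mL poured per 9 cm dish. 5 µL of 2 mg/mL compound applied to 6 mm paper discs in three parallels. Fosfomycin as positive control, solvent as negative control. Dried discs placed on medium and incubated 4-10 h at 37°C. Inhibition zone size and transparency recorded by crisscross method.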
# Bacillus cereus = assay: Antibacterial activity against Bacillus cereus at 2 mg/ml after 4 to 10 hrs by filter paper dispersion method; type: functional; conditions: read-out: IZ; summary of the method: as §2
# BV-2 = assay: Antiinflammatory activity in mouse BV2 cells assessed as inhibition of LPS-induced nitric oxide production after 24 hrs by Griess assay; type: functional, cell-based; conditions: BV-2, 24 h
# Summary of the method: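 BV-2 microglia plated at 1 × 10^5 cells/mL and grown 24 h. Cells pretreated with compound, then stimulated with 1 µg/mL LPS for another 24 h. Quercetin as positive control. Supernatant mixed with Griess reagent and absorbance read at 540 nm. IC50 reported as mean ± SD of three independent experiments.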
# [3] = Cytotoxicity against LPS-treated mouse BV2 cells assessed as cell viability after 24 hrs by SRB assay relative to control; type: cell-based, BV-2; set-up: concentration or dose not given beside the values; conditions: read-out: Activity
# Summary of the method: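 BV-2 cells pretreated with compound, then exposed to 1 µg/mL LPS for 24 h. Viability measured by SRB assay and expressed as % of control group. Mean ± SD of three independent experiments.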
# [4] = tested on: Pectobacterium carotovorum; assay: Antibacterial activity against Erwinia caratovora at 2 mg/ml after 4 to 10 hrs by filter paper dispersion method; type: functional; conditions: read-out: IZ; summary of the method: as §2
# Phytophthora infestans [5] = assay: Antifungal activity against Phytophthora infestans; type: functional, organism-based; summary of the method: as §1
# [6] = tested on: Pseudoperonospora cubensis; assay: Antifungal activity against Pseudoperonospora cubensis; type: functional, organism-based
# PC-12 = assay: Neurotogenic activity in NGF-induced rat PC12 cells assessed as neurite bearing cell levels at 20 uM after 48 hrs by inverted microscopic method (reference value: 0.77 +/- 0.13%); type: functional
# Staphylococcus aureus = assay: Antibacterial activity against Staphylococcus aureus at 2 mg/ml after 4 to 10 hrs by filter paper dispersion method; type: functional; conditions: read-out: IZ; summary of the method: as §2
# Phytophthora infestans [7] = assay: Potency index, ratio of azoxystrobin EC50 to test compound EC50 for Phytophthora infestans; type: functional
SMILES,inhibition at 100 µg/mL (Phytophthora infestans [1]),EC50 (Phytophthora infestans [2]),zone of inhibition at 2000 µg/mL (Bacillus thuringiensis),other results
C#CCOC(=O)[C@@H]1CCC(=O)N1,,,,zone of inhibition at 2000 µg/mL (Ralstonia solanacearum): 6 mm
O=C1CC[C@@H](C(=O)Oc2ccccc2[N+](=O)[O-])N1,96.3%,8.58 µg/mL,,
CC(C)NC(=O)[C@@H]1CCC(=O)N1,,,10 mm,zone of inhibition at 2000 µg/mL (Bacillus cereus): 5.5 mm
Cc1cc(Cl)ccc1OC(=O)[C@@H]1CCC(=O)N1,39.8%,,,IC50 (BV-2): 19.4 µM; viability at 24 h [3]: 91.1%
CO/C=C(/C(=O)OC)c1ccccc1Oc1cc(Oc2ccccc2C#N)ncn1 [AZOXYSTROBIN],99.2%,1.98 µg/mL,,
C=CCOC(=O)[C@@H]1CCC(=O)N1,84.2%,,12 mm,
O=C1CC[C@@H](C(=O)Nc2ccccc2O)N1,33.7%,,,
CCOC(=O)[C@@H]1CCC(=O)N1,95.8%,15.2 µg/mL,,
N#Cc1ccccc1OC(=O)[C@@H]1CCC(=O)N1,98.3%,9.62 µg/mL,14 mm,zone of inhibition at 2000 µg/mL (Ralstonia solanacearum): 7 mm
Cc1ccccc1OC(=O)[C@@H]1CCC(=O)N1,48.6%,,,
Nc1ccccc1NC(=O)[C@@H]1CCC(=O)N1,,,11.5 mm,zone of inhibition at 2000 µg/mL (Bacillus cereus): 5.5 mm
O=C1CC[C@@H](C(=O)NCCc2c[nH]c3ccccc23)N1,21.5%,,12 mm,zone of inhibition at 2000 µg/mL [4]: 15 mm
O=C1CC[C@@H](C(=O)O)N1 [PIDOLIC ACID],98.8%,7.85 µg/mL,17.5 mm,zone of inhibition at 2000 µg/mL (Ralstonia solanacearum): 7.5 mm; EC50 (Phytophthora infestans [5]): 9.48 µg/mL; EC50 [6]: 10.8 µg/mL
CCCOC(=O)[C@@H]1CCC(=O)N1,95.1%,12.4 µg/mL,,
C=CCNC(=O)[C@@H]1CCC(=O)N1,49.3%,,11.5 mm,IC50 (BV-2): 9.1 µM; viability at 24 h [3]: 95.4%; Activity (PC-12): 14.962%; zone of inhibition at 2000 µg/mL (Bacillus cereus): 15 mm
CCOC(=O)c1ccccc1OC(=O)[C@@H]1CCC(=O)N1,98.2%,16.4 µg/mL,13 mm,zone of inhibition at 2000 µg/mL (Staphylococcus aureus): 6.5 mm; zone of inhibition at 2000 µg/mL (Ralstonia solanacearum): 5.5 mm; zone of inhibition at 2000 µg/mL [4]: 11 mm
CN1CCN(C(=O)[C@@H]2CCC(=O)N2)CC1,,,,zone of inhibition at 2000 µg/mL (Bacillus cereus): 7 mm
O=c1c(O)c(-c2ccc(O)c(O)c2)oc2cc(O)cc(O)c12 [QUERCETIN],,,,IC50 (BV-2): 4.3 µM; viability at 24 h [3]: 99.5%
O=C1CC[C@@H](C(=O)Nc2ccc(C(F)(F)F)cc2)N1,,,13 mm,zone of inhibition at 2000 µg/mL (Bacillus cereus): 9.5 mm
O=C1CC[C@@H](C(=O)Oc2cccc3ccccc23)N1,98.5%,1.21 µg/mL,,Ratio EC50 (Phytophthora infestans [7]): 7

SMILES,inhibition at 100 µg/mL (Phytophthora infestans [1]),EC50 (Phytophthora infestans [2]),zone of inhibition at 2000 µg/mL (Bacillus thuringiensis),other results
NC(=O)[C@@H]1CCC(=O)N1,13.6%,,8 mm,zone of inhibition at 2000 µg/mL (Ralstonia solanacearum): 5.5 mm
CC(C)(C)NC(=O)[C@@H]1CCC(=O)N1,,,,zone of inhibition at 2000 µg/mL (Bacillus cereus): 12 mm
CC(C)COC(=O)[C@@H]1CCC(=O)N1,64.9%,,,
O=C1CC[C@@H](C(=O)Oc2ccccc2)N1,98.3%,19.5 µg/mL,,
CCCCOC(=O)[C@@H]1CCC(=O)N1,99%,11.2 µg/mL,,
O=C1CC[C@@H](C(=O)Oc2ccc(O)cc2)N1 [PIDOBENZONE],,,,IC50 (BV-2): 4.5 µM; viability at 24 h [3]: 92.6%; Activity (PC-12): 15.443%; zone of inhibition at 2000 µg/mL (Staphylococcus aureus): 6 mm; zone of inhibition at 2000 µg/mL (Bacillus cereus): 12 mm; zone of inhibition at 2000 µg/mL (Ralstonia solanacearum): 7 mm
C#CCNC(=O)[C@@H]1CCC(=O)N1,,,9 mm,IC50 (BV-2): 6 µM; viability at 24 h [3]: 89.5%; zone of inhibition at 2000 µg/mL (Staphylococcus aureus): 6 mm
COC(=O)[C@@H]1CCC(=O)N1,26.1%,,,
O=C1CC[C@@H](C(=O)Oc2ccccc2Cl)N1,98.4%,14.6 µg/mL,,
Cc1ccc(C(C)C)c(OC(=O)[C@@H]2CCC(=O)N2)c1,13.2%,,,
NNC(=O)[C@@H]1CCC(=O)N1,,,14 mm,
CC(C)OC(=O)[C@@H]1CCC(=O)N1,36.5%,,,
CCCCNC(=O)[C@@H]1CCC(=O)N1,17.8%,,7.5 mm,
CC1(C)S[C@@H]2[C@H](NC(=O)Cc3ccccc3)C(=O)N2[C@H]1C(=O)O [PENICILLIN G SODIUM],,,27 mm,zone of inhibition at 2000 µg/mL (Staphylococcus aureus): 28 mm; zone of inhibition at 2000 µg/mL (Bacillus cereus): 25 mm; zone of inhibition at 2000 µg/mL (Ralstonia solanacearum): 24 mm; zone of inhibition at 2000 µg/mL [4]: 28 mm
CNC(=O)[C@@H]1CCC(=O)N1,1.17%,,12 mm,
COC(=O)c1ccccc1NC(=O)[C@@H]1CCC(=O)N1,2.37%,,,zone of inhibition at 2000 µg/mL (Staphylococcus aureus): 6 mm; zone of inhibition at 2000 µg/mL (Bacillus cereus): 6 mm; zone of inhibition at 2000 µg/mL (Ralstonia solanacearum): 10 mm; zone of inhibition at 2000 µg/mL [4]: 9 mm
O=C1CC[C@@H](C(=O)Oc2ccc(Cl)cc2)N1,98.1%,1.44 µg/mL,,Ratio EC50 (Phytophthora infestans [7]): 7
O=C1CC[C@@H](C(=O)Nc2ccc([N+](=O)[O-])cc2)N1,47.5%,,,
CCN(CC)C(=O)[C@@H]1CCC(=O)N1,35.8%,,,zone of inhibition at 2000 µg/mL (Bacillus cereus): 10 mm; zone of inhibition at 2000 µg/mL [4]: 12 mm
CN(C)C(=O)[C@@H]1CCC(=O)N1,44.3%,,,
